Each structure is given as a SMILES string. The source made the active and inactive calls. The calls are words filed in the database; no cut-off is given here.

We go through ten molecules from ChEMBL document CHEMBL4732106, “Paracetamol analogues conjugated by FAAH induce TRPV1-mediated antinociception without causing acute liver toxicity” (Eur J Med Chem, 2021).

In data set [1] the target is T1, Fatty-acid amide hydrolase 1 (Mus musculus, UniProt O08914).
T1 sequence (O08914 whole entry): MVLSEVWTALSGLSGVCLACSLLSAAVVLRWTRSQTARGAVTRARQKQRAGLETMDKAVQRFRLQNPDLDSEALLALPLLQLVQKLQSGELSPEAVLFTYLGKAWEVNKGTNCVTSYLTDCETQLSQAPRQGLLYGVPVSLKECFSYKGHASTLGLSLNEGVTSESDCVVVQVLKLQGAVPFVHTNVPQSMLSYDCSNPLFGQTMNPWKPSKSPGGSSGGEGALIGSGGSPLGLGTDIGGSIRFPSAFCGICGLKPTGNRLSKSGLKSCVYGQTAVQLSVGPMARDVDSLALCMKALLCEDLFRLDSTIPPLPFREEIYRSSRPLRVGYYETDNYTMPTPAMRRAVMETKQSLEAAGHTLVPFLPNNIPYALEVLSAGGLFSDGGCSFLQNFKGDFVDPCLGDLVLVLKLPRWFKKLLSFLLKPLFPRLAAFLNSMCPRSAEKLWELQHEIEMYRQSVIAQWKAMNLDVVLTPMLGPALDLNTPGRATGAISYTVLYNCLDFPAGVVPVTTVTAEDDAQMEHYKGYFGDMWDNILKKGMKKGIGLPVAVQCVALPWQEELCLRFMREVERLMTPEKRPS
In words: Substrate activity at FAAH in FAAH+/+ mouse brain assessed as N-arachidonoyl conjugate level per g protein at 0.1 mM measured after 20 mins by LC-MS/MS analysis. The format is ADME, tissue-based. To be noted: 100 µM. In a few lines: (§1)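 Brains from FAAH+/+ or FAAH-/- mice were homogenized in ice-cold 10 mM Tris with 1 mM EDTA and 0.3 mM ascorbic acid. Aliquots were incubated with 0.1 mM primary amine for 20 min at 37 °C with stirring. Reactions were stopped with cold acetone containing AM404-d4 internal standard, and conjugates were measured by LC-MS/MS. n = 5–7.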

Data set [2] can be described thus: Prodrug conversion in FAAH-/- mouse brain assessed as N-arachidonoyl conjugate level per g protein at 0.1 mM measured after 20 mins by LC-MS/MS analysis. The format is ADME, tissue-based. The following applies: in vitro, 100 µM. A digest of the protocol:
as §1

Data set [3] is described as follows: Prodrug conversion in FAAH+/+ mouse brain assessed as N-arachidonoyl conjugate level per g protein at 100 mg/kg, ip measured after 20 mins by LC-MS/MS analysis. The following applies: in vivo. The format is ADME, organism-based. More on the design: unit: pmol/g protein. In a few lines:
(§2)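 FAAH+/+ and FAAH-/- mice (both sexes) received the primary amine i.p. in saline (sometimes with 5% DMSO). Brains were collected 20 min later, frozen, and homogenized in Tris/EDTA/ascorbate with 10 μM MAFP. N-arachidonoyl conjugates were quantified by positive-ion LC-MS/MS and normalized to protein.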

A short description of data set [4]: Prodrug conversion in FAAH-/- mouse brain assessed as N-arachidonoyl conjugate level per g protein at 100 mg/kg, ip measured after 20 mins by LC-MS/MS analysis. It counts as ADME, organism-based. Also noted: unit: pmol/g protein. The following applies: in vivo. A digest of the protocol:
as §2

Data set [5] addresses T2, Transient receptor potential cation channel subfamily V member 1 (Rattus norvegicus, UniProt O35433). As to the kind of experiment: Agonist activity at TRPV1 in rat isolated mesenteric arteries assessed as vasorelaxation of phenylephrine-induced contraction. It counts as tissue-based, Artery. A digest of the protocol:
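Indomethacin 10 μM and Nω-nitro-L-arginine 100 μM were present throughout. Segments were precontracted with phenylephrine and exposed to conjugate concentrations. pEC₅₀ taken at half-maximal relaxation; mean ± SEM, n = animals.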

The target of data set [6] is T2, Transient receptor potential cation channel subfamily V member 1. In words: Agonist activity at TRPV1 in rat isolated mesenteric arteries assessed as vasorelaxation of phenylephrine-induced contraction in presence of TRPV1 antagonist capsazepine. The format is tissue-based, Artery. In a few lines: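 Segments from male Wistar rats (200–250 g) were bathed in pH 7.4 physiological salt solution at 37 °C, gassed 95% O₂/5% CO₂, with indomethacin 10 μM and Nω-nitro-L-arginine 100 μM present. After phenylephrine precontraction, conjugate concentration–relaxation curves were run in the presence of capsazepine 3 μM. pEC₅₀ is the negative log molar concentration giving half-maximal relaxation; mean ± SEM, n = animals.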

Data set [7] deals with Mus musculus. As to the kind of experiment: Antinociceptive activity in ip dosed C57BL/6 mouse assessed as reduction in licking time during first phase treated for 10 mins and measured for 5 mins by formalin test. The format is functional, organism-based. To be noted: dose 25-100 mg/kg, time 15.0 min. A digest of the protocol:
(§3)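 Male C57BL/6 mice, 8 weeks old, randomized in equal blocks (5–10 per group), observer blinded. The test amine or vehicle was given i.p. 10 min before intraplantar 2.5% formalin (25 μl/mouse). Time spent biting/licking the injected paw was recorded in phase I (0–5 min) and phase II (15–40 min). Mean ± SEM, n = 5–6.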

The test system of data set [8] is Mus musculus. As to the kind of experiment: Antinociceptive activity in ip dosed C57BL/6 mouse assessed as reduction in licking time during second phase treated for 10 mins and measured for 15 to 40 mins by formalin test. The format is functional, organism-based. The following applies: dose 25-100 mg/kg, time 50.0 min. A digest of the protocol:
as §3

Data set [9] in a line: Effect on locomotor activity in C57BL/6 mouse assessed as change in latency to fall at 50 to 75 mg/kg, ip treated for 10 mins measured up to 60 mins by rotarod test. It counts as ADME, organism-based. The following applies: in vivo, 1 h, dose 50-75 mg/kg. In a few lines:
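Male C57BL/6 mice were first trained on a rotarod at a constant 4 rpm in 1-min sessions. At various times after i.p. dosing, the drum was accelerated from 4 to 40 rpm over 5 min and the latency to fall was recorded.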
Background: In the rotarod test animals must keep their balance on a rotating rod.

In data set [10] the test system is Mus musculus. As to the kind of experiment: Antinociceptive activity in C57BL/6 mouse assessed as reduction in licking time during second phase at 50 mg/kg, ip treated for 10 mins and measured for 15 to 40 mins in presence of FAAH inhibitor URB937 by formalin test. The format is functional, organism-based. To be noted: time 50.0 min. In a few lines: (§4)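 Male C57BL/6 mice, 8 weeks old. URB937 (5 μg in 5 μl) or capsazepine (10 μg in 5 μl) was given i.c.v. under brief isoflurane, 2 mm deep, 5 min before the i.p. test amine. Formalin 2.5% (25 μl) was injected intraplantar 10 min after dosing. Paw biting/licking time was scored in phase I (0–5 min) and phase II (15–40 min) by a blinded observer. Mean ± SEM, n = 8–14.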

In data set [11] the test system is Mus musculus. As to the kind of experiment: Antinociceptive activity in C57BL/6 mouse assessed as reduction in licking time during second phase at 50 mg/kg, ip treated for 10 mins and measured for 15 to 40 mins in presence of TRPV1 antagonist capsazepine by formalin test. The format is functional, organism-based. The following applies: time 50.0 min. A digest of the protocol:
as §4

Data set [12] deals with Mus musculus. In words: Antinociceptive activity in C57BL/6 mouse assessed as reduction in licking time during first phase at 50 mg/kg, ip treated for 10 mins and measured for 5 mins in presence of FAAH inhibitor URB937 by formalin test. The format is functional, organism-based. The following applies: time 15.0 min. A digest of the protocol:
as §4

For data set [13], the system named is Mus musculus. In words: Antinociceptive activity in C57BL/6 mouse assessed as reduction in licking time during first phase at 50 mg/kg, ip treated for 10 mins and measured for 5 mins in presence of TRPV1 antagonist capsazepine by formalin test. The format is functional, organism-based. The following applies: time 15.0 min. In a few lines:
as §4

Data set [14] in a line: Hepatotoxicity in C57BL/6 mouse assessed as change in ALT level at 300 mg/kg, ip measured after 12 hrs. It counts as toxicity, organism-based. The following applies: in vivo. In a few lines: (§5)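 Male C57BL/6 mice (8 weeks) were fasted 12–16 h, then given 300 mg kg⁻¹ i.p. in saline. At 12 h, blood was taken for serum ALT/AST (automated analyser). The left medial liver lobe was fixed in 4% formaldehyde, cryosectioned at 10 μm and stained with H&E. The ALT/AST ratio was tested against 1. Mean ± SEM, n = 6–7.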

Data set [15] is described as follows: Hepatotoxicity in C57BL/6 mouse assessed as centrilobular necrosis at 300 mg/kg, ip measured after 12 hrs by H and E staining based microscopic analysis. It counts as toxicity, organism-based. The following applies: in vivo. A digest of the protocol:
as §5

Data set [16] is described as follows: Prodrug conversion in FAAH+/+ mouse brain assessed as N-arachidonoyl conjugate level per g protein at 300 mg/kg, ip measured after 20 mins by LC-MS/MS analysis. The format is ADME, organism-based. To be noted: in vivo. A digest of the protocol: as §2
Data set [17] can be described thus: Prodrug conversion in FAAH-/- mouse brain assessed as N-arachidonoyl conjugate level per g protein at 300 mg/kg, ip measured after 20 mins by LC-MS/MS analysis. It counts as ADME, organism-based. To be noted: in vivo. In a few lines:
as §2

T2 sequence (O35433 whole entry): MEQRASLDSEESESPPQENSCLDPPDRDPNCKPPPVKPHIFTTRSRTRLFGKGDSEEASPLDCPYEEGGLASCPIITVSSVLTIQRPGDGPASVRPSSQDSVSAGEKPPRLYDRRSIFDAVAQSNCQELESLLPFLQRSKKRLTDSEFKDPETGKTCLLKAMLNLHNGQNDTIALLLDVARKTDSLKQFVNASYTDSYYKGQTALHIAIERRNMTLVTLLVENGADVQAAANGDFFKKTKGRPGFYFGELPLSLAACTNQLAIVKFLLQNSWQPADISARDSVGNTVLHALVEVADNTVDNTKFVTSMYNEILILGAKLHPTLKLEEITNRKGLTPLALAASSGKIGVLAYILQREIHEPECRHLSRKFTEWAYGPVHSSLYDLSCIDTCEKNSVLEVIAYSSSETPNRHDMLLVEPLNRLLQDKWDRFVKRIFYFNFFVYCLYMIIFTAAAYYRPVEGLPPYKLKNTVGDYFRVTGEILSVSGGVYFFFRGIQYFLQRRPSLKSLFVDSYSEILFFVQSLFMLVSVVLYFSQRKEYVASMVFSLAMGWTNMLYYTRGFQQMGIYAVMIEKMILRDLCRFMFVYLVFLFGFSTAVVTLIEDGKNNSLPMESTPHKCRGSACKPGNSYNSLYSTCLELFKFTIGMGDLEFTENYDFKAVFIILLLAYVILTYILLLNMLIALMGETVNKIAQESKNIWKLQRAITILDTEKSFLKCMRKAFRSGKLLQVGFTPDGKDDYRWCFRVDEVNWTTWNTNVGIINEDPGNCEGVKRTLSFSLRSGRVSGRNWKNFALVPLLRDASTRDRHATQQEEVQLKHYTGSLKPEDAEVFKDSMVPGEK

As for `COc1cc(N)ccc1O`, the Drug metabolism stood at 0.54 nmol/g in [1], 0.005 nmol/g in data set [2], 82 pmol in data set [3] and 190 pmol in data set [4].
The term EC50 denotes the midpoint of the concentration-response curve. For the molecule `CCCCC/C=C\C/C=C\C/C=C\C/C=C\CCCC(=O)NCc1ccc(O)c(OC)c1`, in [5], the concentration giving a half-maximal response (EC50) was 0.501 nM.
As to `CCCCC/C=C\C/C=C\C/C=C\C/C=C\CCCC(=O)NCc1ccc2[nH]ncc2c1`, the concentration for a half-maximal effect (EC50) in data set [5] is 3.98 nM; in data set [6], 158 nM.
On to `NCc1ccc2[nH]ncc2c1`, for which the Drug metabolism in data set [1] amounted to 2.5 nmol/g; in data set [2] it was 0.04 nmol/g; in data set [3] it was 58 pmol; in data set [4], 58 pmol.
Take `CCCCC/C=C\C/C=C\C/C=C\C/C=C\CCCC(=O)Nc1ccc2[nH]ncc2c1`: the EC50 in [5] is 12.6 nM; in data set [6], 398 nM.
With `CCCCC/C=C\C/C=C\C/C=C\C/C=C\CCCC(=O)Nc1ccc(O)cc1`, the EC50 in [5] is 50.1 nM.
As to `CCCCC/C=C\C/C=C\C/C=C\C/C=C\CCCC(=O)Nc1ccc(OC)c(O)c1`, the EC50 in data set [5] is 3.16 nM; in [6], 63.1 nM.
Take `COc1ccc(N)cc1O`: the Drug metabolism in data set [1] worked out at 3 nmol/g; in data set [2] it was 0.06 nmol/g; in [3], 283 pmol; in data set [4], 42 pmol. Also, the Activity entry in data set [7] is “Dose-dependent effect”; in [8], “Dose-dependent effect”; in data set [9], “Non-Toxic”; in [14], “Non-Toxic”; in data set [15] it was “Non-Toxic”. Further, the result in data set [10] and in data set [11] was inactive. For the same molecule, the outcome in data set [12] and in [13] was Active.
In the case of `CCCCC/C=C\C/C=C\C/C=C\C/C=C\CCCC(=O)Nc1ccc(O)c(OC)c1`, the concentration giving a half-maximal response (EC50) in data set [5] was 1.26 nM; in data set [6], 15.8 nM.
`COc1cc(CN)ccc1O`: the Drug metabolism in data set [1] was 2.5 nmol/g; in [2], 0.01 nmol/g; in data set [16], 40 pmol; in data set [17], “Metabolite_Notdetected”. For the same molecule, the Activity entry in data set [14] and in data set [15] was “Non-Toxic” in each case.
